Data published in ChEMBL document CHEMBL4513216, “Probing the Open Global Health Chemical Diversity Library for Multistage-Active Starting Points for Next-Generation Antimalarials” (ACS Infect Dis, 2020).

assay: Toxicity liver stage against HepG2, at 10uM; format: cell-based; design: test concentration 10 uM, cell line HepG2-A16-CD81EGFP; details: human, HepG2-A16-CD81EGFP cells; read-out: INHIBITION
How it was run: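 Uninfected HepG2-A16-CD81EGFP cells, 3 × 10^3 per well, 1536-well, plated on prespotted compound at 10 μM final, parasite-free screening media added to match infected plates; puromycin 10 μM positive, DMSO 0.5% negative; run in parallel with 48 h PbLuc assay at 37 °C, 5% CO2; viability by CellTiter-Glo luminescence, normalized to controls.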

SMILES | cytotoxicity at 10 µM [%]
CC(C)c1noc(C[S+]([O-])CC(=O)Nc2cc(F)ccc2F)n1 (stereo unspecified) | 8.15
CCc1noc(CN(CC)C(=O)c2ccc3ncsc3c2)n1 | 12.2
O=C(c1ccno1)N1CCC2(CC(=O)N(c3ccc4c(c3)OCO4)C2)C1 (stereo unspecified) | 9.82
O=C(NCC1(O)CCc2ccccc21)Nc1ccc2c(c1)OCO2 (stereo unspecified) | -11.2
O=C(c1ccoc1)N1CCC2(CC1)COC(COc1ccccn1)C2 (stereo unspecified) | -123
CN(C(=O)NC1CC1)C1CCN(c2ccc(Cl)cc2)CC1 | -8.39
Cc1oc(-c2ccsc2)nc1CC(=O)NCCCS(C)(=O)=O | -11.2
COCC1CN(C(=O)Cc2cccs2)Cc2c1cnn2C (stereo unspecified) | -65.6
O=C(Nc1ccccc1OC1CCOC1)c1cc[nH]n1 (stereo unspecified) | -1.57
COc1ccccc1CN(C)c1nccc(-c2cn(C)nc2C)n1 | 53.8
Cc1noc(C)c1S(=O)(=O)N1CCC(Oc2cnccn2)CC1 | 4.95
Cc1cc(C(=O)NC2CCCN(c3ccccc3)C2=O)on1 (stereo unspecified) | 24.7
O=C(Cc1ccon1)NC1CCCN(c2ccccc2F)C1=O (stereo unspecified) | -2.03
Cn1cccc1C(=O)N1CCN2C[C@H](Oc3cccnc3)C[C@H]2C1 | 3.58
CC(CN1CCOCC1)OC(=O)c1ccccc1Cl (stereo unspecified) | -4.52
CC(O)CCN(C)S(=O)(=O)Cc1ccc(Cl)c(Cl)c1 (stereo unspecified) | 3.92
CC(C)N1CCC(N2CCCC(C(=O)NCC3(C)COC3)C2)CC1 (stereo unspecified) | -5.62
Cc1ncc2c(n1)CN(CC(=O)Nc1cccnc1)CC2 | 0.66
O=C(NCc1ccco1)[C@@]12CCO[C@@H]1CCN(c1ncccn1)C2 | 0.864
Fc1cccc(C2CCCCN2Cc2nc(-c3cnccn3)no2)c1 (stereo unspecified) | -3.02
Cc1cc(N)cc(C2CN(Cc3cc[nH]n3)CCO2)n1 (stereo unspecified) | -29.1
COc1ccc(CN2CCCC(Nc3cccc(F)c3)C2)cc1O (stereo unspecified) | 5.76
CC(C(=O)NCc1cn2cc(Br)ccc2n1)S(C)(=O)=O (stereo unspecified) | -16.4

SMILES | cytotoxicity at 10 µM [%]
CCNc1cc2c(nn1)CCN(C(=O)c1cc(C)no1)C2 | -14.5
c1cc(CNCc2cccc3c2OCCO3)cc(Cn2cncn2)c1 | -1.54
CC(C)(C)n1ccc(C(=O)N2CCCC(c3ccc(C(=O)O)cc3)C2)c1 (stereo unspecified) | 1.31
CN(CC(=O)Nc1cc(CC2CCCCC2)n[nH]1)S(C)(=O)=O | 3.44
Cc1cccc(CN2CCN(C(=O)c3cc(C4CC4)[nH]n3)CC2)c1 | -5.38
Cc1ocnc1CNC(=O)Nc1ccc(N2CCOC(C)C2)cc1 (stereo unspecified) | -2.8
c1cc(-c2nc(CN3CCc4c(ncn4C4CC4)C3)cs2)cs1 | -4.25
COc1ccc(C(=O)N2CCN(C(=O)Cn3nccc3C)CC2)cc1 | 6.88
Cn1c(=O)n(C)c2nc(Cl)c(CC(=O)c3ccccc3)n2c1=O | -13.9
CCC(=O)N1CCC(NC(=O)c2cccc(-n3ccnc3)c2)C1 (stereo unspecified) | 8.96
Cc1ncc(CNC(=O)N(C)C2CCN(c3ccccc3)C2=O)s1 (stereo unspecified) | -14.7
COC(=O)C1CCCN1C(=O)c1cc(CC(C)C)no1 (stereo unspecified) | 14
COCCN1C(=O)CC(c2cccnc2)C12CCN(C(=O)C1CC1)CC2 (stereo unspecified) | -104
COc1cccc(S(=O)(=O)N2CCn3cnc(COCC4CC4)c3C2)c1 | -18.9
CCc1nc(N2CCCC(CCOC)(C(=O)O)C2)ncc1C (stereo unspecified) | 4.11
CC(=O)NCC(=O)N1CCCC(C(=O)c2ccc(C(C)(C)C)cc2)C1 (stereo unspecified) | 5.78
CC(O)CN1CCN(C(=O)c2ccnc(N(C)C)c2)CC1 (stereo unspecified) | 4.37
Cn1cnc(S(=O)(=O)NCCCN2CCCC2=O)c1Cl | -12.1
c1ccc(COC[C@@]23CCC[C@@H]2CN(Cc2ccccn2)C3)nc1 | 1.39
Cc1nn(C)cc1-c1cc(C(F)F)nc(NC2CCCCC2)n1 | 1.84
O=c1c2ccccc2ncn1Cc1cc(C2CC2)[nH]n1 | 3.8
CCOc1ccccc1CC(=O)N1CCCC(c2ncc[nH]2)C1 (stereo unspecified) | -2.65
Cc1cc(C)cc(C(=O)N2CCN(C(=O)N(C)C)CC2(C)C)c1 | 1.98

SMILES | cytotoxicity at 10 µM [%]
NC(=O)CCn1nnc(-c2cc3ccccc3o2)n1 | 4.56
COCc1cccc(C(=O)N2CCCC2)c1 | -1.7
COCCCNC(=O)CN1CCOC(c2ccccc2)C1 (stereo unspecified) | 18.6
CC(C)C(C)(O)CNc1cccc(F)c1C#N (stereo unspecified) | -8.87
CSc1nnc(C2CCN(C(=O)N3CCCC3)CC2)n1C(C)C | 8.54
Cc1cc(NCCn2cccn2)n2ncnc2n1 | -2.27
CC(C)(C)CN(CCC#N)C(=O)c1cccc(CN2CCCC2)c1 | 0.234
OC(c1cnn(-c2ccccc2)c1)C(F)(F)F (stereo unspecified) | -3.75
O=C(COc1ccc2c(c1)CCC2)N1CCCC1c1ccc[nH]1 (stereo unspecified) | 6.54
CCC(=O)c1ccc(OCC(=O)NC(C)c2nnc(C)[nH]2)cc1 (stereo unspecified) | 5.37
Cc1ccc2nc(C)c(C)c(C(=O)N3CCC4(CCO4)CC3)c2c1 | 0.707
Cc1ccc(C(=O)N2C[C@@H]3CCN(C(C)C)C[C@@H]3C2)cn1 | -6.54
O=C(NCC1CC1)c1cnc(-c2ccccc2)nc1 | 7.5
Cc1nc(C)n(CC2CCCCN2CCCO)n1 (stereo unspecified) | 4.37
CCN(Cc1cccc(Cl)c1)Cc1nc2c(cnn2C)c(=O)[nH]1 | 1.01
Cc1n[nH]c(C2CN(CC(=O)NCc3cccs3)CCO2)n1 (stereo unspecified) | -4.13
Cn1ccnc1CNCCNc1ncc(Cl)cc1Cl | 0.321
Cc1ccc(C)c(CS(=O)(=O)CC(=O)N(C)Cc2cccc(F)c2)c1 | 4.42
Cc1nc(N2CCCCC2)ncc1-c1cc(O)[nH]n1 | 2.76
CS(=O)(=O)NCC(=O)NCc1cccnc1-n1cnc2ccccc21 | 0.324
CC(=O)N1CCN(Cc2ccc(C(F)(F)F)c(F)c2)CC(O)C1 (stereo unspecified) | -2.2
O=C(NCCCNC(=O)c1ccc(F)cc1F)c1cccc(O)c1 | 2.9
CC(C)NC(=O)N1CCCC2(CCN(c3ccsc3)C2=O)C1 (stereo unspecified) | -0.42

SMILES | cytotoxicity at 10 µM [%]
CN(C)CC(=O)N1CCCC1c1ccccn1 (stereo unspecified) | 4.38
CNS(=O)(=O)c1cccc(CNCc2ccsc2)c1 | -2.54
O=C(NCC1(Sc2ccccc2)CC1)c1c[nH]nn1 | -17.9
CN(CCOCC1CC1)C(=O)Nc1ccc([S+](C)[O-])cc1 (stereo unspecified) | 19.4
Cc1cc(-c2nc(C3(NC(=O)OC(C)(C)C)CCC3)no2)on1 | 5.98
CC(=O)N1CCCC1c1ccc(-c2c(C)noc2C)cn1 (stereo unspecified) | 2.88
CC(NC(=O)CCOc1ccc(F)cc1)c1nnc2n1CCCCC2 (stereo unspecified) | -8.71
O=C(NCc1nncn1C1CC1)C1(c2ccccc2)CCOCC1 | 3.31
COCC(C)NC(=O)NCCc1cccc(OC)c1O (stereo unspecified) | 7.87
Cc1ccsc1[C@@H]1CCN(C(=O)CCc2cc(O)no2)C[C@H]1O | -4.73
COc1cccc(-c2n[nH]c3c2CN(C(=O)c2cccc(=O)[nH]2)CC3)c1 | -5.66
Cc1nccn1C1CCCN(C(=O)Cc2cn3ccccc3n2)C1 (stereo unspecified) | -20.9
c1ccc(OCC2CC3(CCN(Cc4ccncc4)CC3)CO2)nc1 (stereo unspecified) | -12.5
CCCn1nc(C(=O)NCCc2nnc3n2CCC3)ccc1=O | 3.38
COc1ccsc1C(=O)NC1CCN(c2cccc(F)c2)CC1 | 18.3
O=S(=O)(c1ccccc1)N1C[C@@H]2CCCCN(Cc3cccs3)[C@@H]2C1 | 1.56
Cn1ccc(C(=O)NCc2ccc(N3CCCCC3)nc2)cc1=O | -10.8
CC(C)(C)c1cn2nc(N3CCC[C@@H]3CO)sc2n1 | 3.64
COCCNC(=O)[C@@]12CCO[C@@H]1CCN(Cc1c(C)noc1C)C2 | -2.45
Cc1nccc(CNC(=O)NCC(C)Oc2ccccc2F)n1 (stereo unspecified) | -13.2
Cc1nc2ccccc2n(Cc2nnnn2C2CC2)c1=O | -10.3
CC(=O)N[C@@H]1C[C@H](c2ccc(OCCO)cc2)OC2(CCOCC2)C1 | -21.2
CC1=Nc2c(c(=O)[nH]n2C(C)C)C(c2ccsc2)S1 (stereo unspecified) | -2.92

SMILES | cytotoxicity at 10 µM [%]
O=C(c1cccc(F)c1)N1CC[C@H]2[C@H]1CCN2CC1CCOCC1 | -75.4
O=C(C1CCCCC1)N1C[C@@H]2CCNC[C@@H]21 | 3.47
CCN(CC)S(=O)(=O)c1ccc(C(F)(F)F)cc1C#N | -13.4
Cc1noc(C)c1C(=O)N[C@@H]1CC[C@@H](Oc2ccccc2)[C@@H]1O | 0.395
Cn1ccc2c(-c3cc(N4CCCCC4)ncn3)ccnc21 | -3.46
CS(=O)(=O)Cc1ccc(C(=O)NCc2ccc(Cl)cc2Cl)cc1 | -47.6
CC1c2ncc(CN3CCN(C)CC3)n2CCN1Cc1cccnc1 (stereo unspecified) | -2.12
O=C(c1cccc(NCc2cccc(F)c2)c1)N1CCC(O)CC1 | 5.84
CC1=NC2(CCN(CC(C)c3ccccc3)CC2)C(=O)N1 (stereo unspecified) | 5.33
COc1ccc(OC)c2c(C)cc(N(C)CCCO)nc12 | 7.17
Cc1nn(C)c(C)c1-c1cncc(C2CCN(S(C)(=O)=O)CC2)n1 | 8.88
Cc1ccc(CN2C[C@@H]3CCCO[C@@H]3[C@H](NS(C)(=O)=O)C2)o1 | 5.16
COCCN1CCC(c2nc3ccc(NC(C)C)cn3n2)CC1 | -5.26
CN(Cc1cn2c(n1)CN(C1CCOC1)CC2)Cc1ccco1 (stereo unspecified) | -2.15
Cc1cnc(-c2nc(NC3CC3)ncc2-c2cc(C)no2)cn1 | -21.3
Cn1cc(C(=O)N2CC[C@@H]3[C@@H]2CCN3c2ncc(F)cn2)cn1 | 13.8
O=C(NCc1ccc(CN2CCCC2)cc1)NC1(CO)CCCC1 | -63.4
Cc1nn(C)c(N(C)C)c1CNCc1cnn(Cc2ccccc2)c1 | -5.6
CCN(CC)CCN1CC[C@H]2OCC[C@@]2(C(=O)N2CCOCC2)C1 | 4.64
